The values below come from ChEMBL document CHEMBL2321668, “Aromatic bis-N-hydroxyguanidinium derivatives: synthesis, biophysical, and biochemical evaluations” (J Med Chem, 2013).

Structures can show the parent of a compound that is named as a salt. The source made the active and inactive calls. The rule behind the calls is not given here.

For one data set, the system named is Salmonidae. Description: Binding affinity to salmon sperm DNA assessed as change in melting temperature at 15 uM by thermal denaturation assay.
The nature of data set [1]: Cytotoxicity against human Kelly cells assessed as reduction in cell viability 50 uM after 72 hrs by Alamar blue assay. The class given is functional. Put shortly: (§1)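 Kelly neuroblastoma cells in RPMI/10% FBS, 6000/well, were preincubated 24 h, then given a 1:100 dilution of aqueous stocks (1% ddH2O vehicle) for 72 h at 37 °C. AlamarBlue was added for 4.5 h in the dark and fluorescence read at 544/590 nm. Viability is blank-corrected and given as % of vehicle. IC50 comes from a sigmoidal fit. Triplicate wells, at least three experiments.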

In data set [2] the test system is MCF7. In words: Cytotoxicity against human MCF7 cells assessed as reduction in cell viability after 72 hrs by Alamar blue assay. The class given is functional, cell-based. The settings on record: MCF7, 72 h. Put shortly: (§2)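 MCF-7 cells in MEM/10% FBS with nonessential amino acids, 10,000/well, were preincubated 24 h, then treated for 72 h at 37 °C with a 1:100 dilution of aqueous stocks (1% ddH2O vehicle). AlamarBlue was added for 4.5 h in the dark and fluorescence read at 544/590 nm. Viability is blank-corrected and given as % of vehicle. IC50 comes from a sigmoidal dose–response fit. Triplicate wells, at least three experiments.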
In general terms: Alamar Blue is a resazurin reagent that responds to reducing activity.

The subject of data set [3] is HL-60. In words: Cytotoxicity against human HL60 cells assessed as reduction in cell viability after 72 hrs by Alamar blue assay. It is filed as functional, cell-based. Particulars: HL-60, 72 h. In outline:
(§3)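 HL-60 cells in log phase, 4 × 10^4 cells/well in RPMI/10% FBS, were treated with a 1:100 dilution of aqueous stocks (1% ddH2O vehicle), final 1–100 μM, for 72 h at 37 °C. AlamarBlue was added for 4.5 h in the dark and fluorescence read at 544/590 nm. Viability is blank-corrected and given as % of vehicle. IC50 comes from sigmoidal dose–response fits. Triplicate wells, at least three experiments.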

Data set [4] is described as follows: Cytotoxicity against human Kelly cells assessed as reduction in cell viability 30 uM after 72 hrs by Alamar blue assay. It is filed as functional. Put shortly:
as §1

Data set [5] can be described thus: Cytotoxicity against human Kelly cells assessed as reduction in cell viability after 72 hrs by Alamar blue assay. It is filed as functional, cell-based. In outline: as §1
Data set [6] deals with MCF7. Description: Cytotoxicity against human MCF7 cells assessed as reduction in cell viability at 100 uM after 72 hrs by Alamar blue assay. The class given is functional. In outline:
as §2

Data set [7] can be described thus: Cytotoxicity against human Kelly cells assessed as reduction in cell viability 40 uM after 72 hrs by Alamar blue assay. It is filed as functional. Put shortly:
as §1

Data set [8] can be described thus: Dissociation constant, pKa of the compound. It is filed as physicochemical.
Data set [9] in a line: Cytotoxicity against human Kelly cells assessed as reduction in cell viability 100 uM after 72 hrs by Alamar blue assay. It is filed as functional. In outline: as §1
The subject of data set [10] is HL-60. In words: Cytotoxicity against human HL60 cells assessed as reduction in cell viability at 100 uM after 72 hrs by Alamar blue assay. The class given is functional, cell-based. Put shortly: as §3
Data set [11] in a line: Binding affinity to poly(dA-dT)2 (unknown origin) assessed as change in melting temperature.
The subject of a further data set is DNA. Description: Binding affinity to calf thymus DNA assessed as change in melting temperature. The settings on record: Bos taurus. It is filed as nucleic-acid assay.
Data set [12] relates to HL-60. Description: Cell cycle arrest in human HL60 cells assessed as accumulation at G0/G1 phase at 50 uM after 72 hrs by flow cytometric analysis (reference value: 59.5 +/- 1.50%). The class given is functional.
In data set [13] the test system is HL-60. Description: Cell cycle arrest in human HL60 cells assessed as accumulation at S phase at 50 uM after 24 hrs by flow cytometric analysis (reference value: 24.46 +/- 1.15%). It is filed as functional. Background: A flow cytometer gives signals particle by particle.
In data set [14] the test system is HL-60. In words: Cell cycle arrest in human HL60 cells assessed as accumulation at G2/M phase at 50 uM after 72 hrs by flow cytometric analysis (reference value: 10.53 +/- 0.81%). It is filed as functional.
Data set [15] concerns HL-60. In words: Cell cycle arrest in human HL60 cells assessed as accumulation at S phase at 50 uM after 72 hrs by flow cytometric analysis (reference value: 23.58 +/- 1.38%). The class given is functional.
Data set [16] has as its system HL-60. Description: Cell cycle arrest in human HL60 cells assessed as accumulation at Gn phase at 50 uM after 72 hrs by flow cytometric analysis (reference value: 3.43 +/- 0.48%). The class given is functional.
Data set [17] has as its system HL-60. Description: Cell cycle arrest in human HL60 cells assessed as accumulation at G0/G1 phase at 50 uM by flow cytometric analysis. The class given is functional, cell-based. Particulars: TDE = time-dependent effect.
Data set [18] relates to HL-60. Description: Cell cycle arrest in human HL60 cells assessed as accumulation at G2/M phase at 50 uM after 48 hrs by flow cytometric analysis (reference value: 11.35 +/- 1.05%). The class given is functional.
Data set [19] concerns HL-60. Description: Cell cycle arrest in human HL60 cells assessed as accumulation at S phase at 50 uM after 48 hrs by flow cytometric analysis (reference value: 24.29 +/- 1.37%). It is filed as functional.
Data set [20] relates to HL-60. In words: Cell cycle arrest in human HL60 cells assessed as accumulation at G0/G1 phase at 50 uM after 48 hrs by flow cytometric analysis (reference value: 58.77 +/- 2.33%). The class given is functional.
Data set [21] deals with HL-60. Description: Cell cycle arrest in human HL60 cells assessed as accumulation at S phase at 50 uM by flow cytometric analysis. The class given is functional, cell-based. Particulars: TDE = time-dependent effect.
The test system of data set [22] is HL-60. In words: Cell cycle arrest in human HL60 cells assessed as accumulation at G2/M phase at 50 uM by flow cytometric analysis. The class given is functional, cell-based. The settings on record: TDE = time-dependent effect.
The test system of data set [23] is HL-60. Description: Cell cycle arrest in human HL60 cells assessed as accumulation at Gn phase at 50 uM after 48 hrs by flow cytometric analysis (reference value: 3.02 +/- 0.56%). It is filed as functional.
For data set [24], the system named is HL-60. In words: Cell cycle arrest in human HL60 cells assessed as accumulation at Gn phase at 50 uM after 24 hrs by flow cytometric analysis (reference value: 2.96 +/- 0.79%). The class given is functional.
The subject of data set [25] is HL-60. Description: Cell cycle arrest in human HL60 cells assessed as accumulation at preG1 phase at 50 uM after 24 hrs by flow cytometric analysis (reference value: 0.81 +/- 0.11%). The class given is functional.
The test system of data set [26] is HL-60. Description: Cell cycle arrest in human HL60 cells assessed as accumulation at G2/M phase at 50 uM after 24 hrs by flow cytometric analysis (reference value: 16.73 +/- 0.59%). The class given is functional.
Data set [27] relates to HL-60. In words: Cell cycle arrest in human HL60 cells assessed as accumulation at preG1 phase at 50 uM by flow cytometric analysis. It is filed as functional, cell-based. Particulars: TDE = time-dependent effect.
In data set [28] the test system is HL-60. Description: Cell cycle arrest in human HL60 cells assessed as accumulation at preG1 phase at 50 uM after 48 hrs by flow cytometric analysis (reference value: 1.41 +/- 0.32%). The class given is functional.
For data set [29], the system named is HL-60. Description: Cell cycle arrest in human HL60 cells assessed as accumulation at Gn phase at 50 uM by flow cytometric analysis. The class given is functional, cell-based. Particulars: TDE = time-dependent effect.
Data set [30] deals with HL-60. Description: Cell cycle arrest in human HL60 cells assessed as accumulation at preG1 phase at 50 uM after 72 hrs by flow cytometric analysis (reference value: 2.21 +/- 0.57%). The class given is functional.
For data set [31], the system named is HL-60. In words: Cell cycle arrest in human HL60 cells assessed as accumulation at G0/G1 phase at 50 uM after 24 hrs by flow cytometric analysis (reference value: 56.05 +/- 1.40%). It is filed as functional.

For `Cl.N/C(=N\O)Nc1ccc(Oc2ccc(N/C(N)=N/O)cc2)cc1`, the ΔTm in the data set on Salmonidae turned out to be 1 °C. Also, the Activity turned out to be 89.9% in data set [1]; 76.2% in [4]; 53% with MCF7 [6]; 86.4% in data set [7]; 95.8% in [9]. The IC50 is 45.2 µM in the data set on MCF7 [2], 65.5 µM in the data set on HL-60 [3] and 12.2 µM in data set [5]. The pKa in data set [8] turned out to be 8.3.
In the case of `N/C(=N\O)Nc1ccc(C(=O)c2ccc(N/C(N)=N/O)cc2)cc1`, the ΔTm with Salmonidae worked out at 0 °C. Besides, the IC50 with HL-60 [3] was more than 100 µM. Moreover, the result in the data set with HL-60 [10] was inactive.
Take `N/C(=N\O)Nc1ccc(NC(=O)c2ccc(N/C(N)=N/O)cc2)cc1`: in the data set on Salmonidae, the ΔTm stood at 1 °C.
`N=C(N)c1ccc(-c2ccc(-c3ccc(C(=N)N)cc3)o2)cc1` [FURAMIDINE HYDROCHLORIDE]: the ΔTm in data set [11] is 26.2 °C. For the same compound, the IC50 in the data set with MCF7 [2] worked out at 92.8 µM; with HL-60 [3], 77.6 µM; in data set [5], 27.4 µM. The same compound gave a pKa in data set [8] of 10.4.
Turning to `Cl.N/C(=N\O)Nc1ccc(Cc2ccc(N/C(N)=N/O)cc2)cc1`, in the data set with Salmonidae, the ΔTm came out at 0 °C. Moreover, the IC50 in the data set with MCF7 [2] is more than 100 µM; in the data set on HL-60 [3] it was 71.3 µM. Further, in the data set with MCF7 [6], the Activity was determined as 29.8%.
As for `N=C(N)c1ccc(OCCCCCOc2ccc(C(=N)N)cc2)cc1`, the ΔTm with DNA was determined as 10.7 °C.
As to `N/C(=N\O)Nc1ccc(CCc2ccc(N/C(N)=N/O)cc2)cc1`, the ΔTm in the data set on Salmonidae was 0 °C.
As to `N/C(=N\O)c1ccc(OCCCCCOc2ccc(/C(N)=N/O)cc2)cc1`, in the data set on DNA, the ΔTm is 0.2 °C.
For the compound `Cl.N/C(=N\O)Nc1ccc(Sc2ccc(N/C(N)=N/O)cc2)cc1`, the ΔTm with Salmonidae was 1 °C. Also, the Activity in the data set with HL-60 [12] amounted to 44.8%; in [1], 95%; in the data set on HL-60 [13] it was 25.85%; in the data set on HL-60 [14], 14.54%; in the data set with HL-60 [15] it was 15.99%; in the data set with HL-60 [16] it was 2.1%. For the same compound, the Activity entry was “tde” in the data set with HL-60 [17]; 10.78% in the data set on HL-60 [18]; 21.71% in the data set on HL-60 [19]; 56.62% in the data set with HL-60 [20]; “tde” with HL-60 [21]; 79.4% in data set [4]. In addition, the Activity entry in the data set with HL-60 [22] was “tde”; in the data set on HL-60 [23], 1.94%; in the data set on HL-60 [24] it was 2.35%; in the data set with HL-60 [25], 1.53%; in the data set on HL-60 [26], 14.57%; with HL-60 [27] it was “tde”. Moreover, the Activity in the data set on MCF7 [6] is 23.1%; in the data set with HL-60 [28], 6.44%; in the data set with HL-60 [29] it was “tde”; in data set [7] it was 93.9%; in the data set on HL-60 [30], 22.2%; in data set [9], 96.8%. The Activity in the data set on HL-60 [31] turned out to be 55.9%. Also, the IC50 with MCF7 [2] is more than 100 µM; in the data set on HL-60 [3], 46.4 µM; in data set [5], 8.6 µM.

The term ΔTm denotes the shift of the melting midpoint relative to a reference. Broadly, the IC50 is the concentration that gives 50% inhibition. The pKa is the pH at which an ionisable group is half protonated. A lower pKa goes with a group that gives up its proton readily.
